Each block holds one compound with its values, some of them ahead of it.
Tests used:
[1] = target: Hepatocyte growth factor receptor (Homo sapiens, UniProt P08581); test: Inhibition of cMet by HTRF assay
[2] = Selectivity of cMet over EGFR
[3] = target: Ribosomal protein S6 kinase beta-1 (Homo sapiens, UniProt P23443); test: Inhibition of P70S6
[4] = Clearance in iv dosed rat; type: ADME, organism-based; settings: in vivo
[5] = target: Macrophage-stimulating protein receptor (Homo sapiens, UniProt Q04912); test: Inhibition of phosphorylated RON
[6] = target: T1, Tyrosine-protein kinase JAK3 (Homo sapiens, UniProt P52333); test: Inhibition of JAK3
T1 sequence (P52333 whole entry): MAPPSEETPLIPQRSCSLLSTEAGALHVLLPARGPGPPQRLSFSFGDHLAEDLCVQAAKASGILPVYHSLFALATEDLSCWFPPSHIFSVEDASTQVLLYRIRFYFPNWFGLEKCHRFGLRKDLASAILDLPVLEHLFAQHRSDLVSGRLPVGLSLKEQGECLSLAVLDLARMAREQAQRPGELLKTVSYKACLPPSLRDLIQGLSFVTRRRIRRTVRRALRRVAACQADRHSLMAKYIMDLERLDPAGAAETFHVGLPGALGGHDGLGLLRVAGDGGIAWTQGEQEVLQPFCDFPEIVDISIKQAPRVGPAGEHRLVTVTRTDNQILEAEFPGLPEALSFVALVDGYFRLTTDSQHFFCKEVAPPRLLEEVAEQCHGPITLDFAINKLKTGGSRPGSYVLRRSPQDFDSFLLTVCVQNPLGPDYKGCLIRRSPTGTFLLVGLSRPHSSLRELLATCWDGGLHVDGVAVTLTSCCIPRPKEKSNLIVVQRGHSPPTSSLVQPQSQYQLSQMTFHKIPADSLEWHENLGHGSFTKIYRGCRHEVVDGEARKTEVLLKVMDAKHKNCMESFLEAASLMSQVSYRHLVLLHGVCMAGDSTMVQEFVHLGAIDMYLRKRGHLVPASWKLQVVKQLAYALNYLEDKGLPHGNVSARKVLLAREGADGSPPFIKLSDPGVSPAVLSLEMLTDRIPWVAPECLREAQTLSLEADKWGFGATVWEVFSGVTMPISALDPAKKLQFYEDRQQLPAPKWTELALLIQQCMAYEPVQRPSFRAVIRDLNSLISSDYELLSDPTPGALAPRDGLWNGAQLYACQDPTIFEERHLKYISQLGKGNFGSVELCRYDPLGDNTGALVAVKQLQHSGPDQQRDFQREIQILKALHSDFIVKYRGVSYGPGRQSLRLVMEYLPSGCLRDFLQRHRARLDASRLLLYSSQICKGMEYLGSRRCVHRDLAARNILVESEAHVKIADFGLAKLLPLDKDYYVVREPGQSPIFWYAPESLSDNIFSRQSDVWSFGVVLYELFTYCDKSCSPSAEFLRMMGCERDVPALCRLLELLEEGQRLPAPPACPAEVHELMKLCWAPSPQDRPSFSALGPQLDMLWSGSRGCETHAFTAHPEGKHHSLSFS

[7] = Selectivity of cMet over PKBalpha
[8] = Selectivity of cMet over FGFRK2
[9] = target: Ribosomal protein S6 kinase alpha-5 (Homo sapiens, UniProt O75582); test: Inhibition of MSK1
[10] = Selectivity of cMet over Flt1
[11] = Selectivity of cMet over ZAP70
[12] = Selectivity of cMet over PIM1
[13] = Bioavailability in iv dosed rat; type: ADME, organism-based; settings: in vivo
Angiopoietin-1 receptor = Angiopoietin-1 receptor (Homo sapiens, UniProt Q02763); test: Inhibition of Tie2 kinase
[14] = Inhibition of FGFRK
[15] = target: Tyrosine-protein kinase Lck (Homo sapiens, UniProt P06239); test: Inhibition of LCK
[16] = Selectivity of cMet over CDK5
[17] = Selectivity of cMet over JAK3
[18] = Half life in iv dosed rat; type: ADME, organism-based; settings: in vivo
[19] = Selectivity of cMet over JNK2
[20] = target: Cyclin-dependent kinase 5 (Homo sapiens, UniProt Q00535); test: Inhibition of CDK5
[21] = target: Serine/threonine-protein kinase pim-1 (Homo sapiens, UniProt P11309); test: Inhibition of PIM1 kinase
[22] = target: Tyrosine-protein kinase BTK (Homo sapiens, UniProt Q06187); test: Inhibition of BTK
[23] = Selectivity of cMet over cFMS kinase
[24] = target: RAC-alpha serine/threonine-protein kinase (Homo sapiens, UniProt P31749); test: Inhibition of PKBalpha
[25] = Selectivity of cMet over FGFRK
[26] = Selectivity of cMet over Tie2 kinase
[27] = target: Mitogen-activated protein kinase 3 (Homo sapiens, UniProt P27361); test: Inhibition of ERK1
[28] = Selectivity of cMet over ERK1
[29] = Selectivity of cMet over MSK1
Mus musculus = test: Inhibition of human recombinant HGF-induced cMet phosphorylation in po or ip dosed BALB/c mouse liver after 2 hrs
[30] = Selectivity of cMet over PIM2
[31] = Selectivity of cMet over Aurora2
[32] = target: Hepatocyte growth factor receptor c-Met (Mus musculus) (UniProt P16056); test: Inhibition of human recombinant HGF-mediated cMet phosphorylation in mouse CT26 cells
Aurora kinase A = target: T2, Aurora kinase A (Homo sapiens, UniProt O14965); test: Inhibition of Aurora2
T2 sequence (O14965 whole entry): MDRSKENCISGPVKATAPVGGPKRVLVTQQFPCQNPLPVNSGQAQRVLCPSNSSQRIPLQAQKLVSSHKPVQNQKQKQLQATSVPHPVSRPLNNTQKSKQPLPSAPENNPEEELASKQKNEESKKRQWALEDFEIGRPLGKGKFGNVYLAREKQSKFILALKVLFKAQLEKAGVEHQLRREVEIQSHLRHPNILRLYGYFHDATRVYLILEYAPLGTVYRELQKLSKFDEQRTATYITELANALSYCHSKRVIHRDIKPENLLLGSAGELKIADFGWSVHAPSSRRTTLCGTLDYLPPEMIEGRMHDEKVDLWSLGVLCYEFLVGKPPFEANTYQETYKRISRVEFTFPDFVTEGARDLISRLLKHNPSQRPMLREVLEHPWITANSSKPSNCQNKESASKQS

[33] = Inhibition of IGFR
[34] = target: Mitogen-activated protein kinase 9 (Homo sapiens, UniProt P45984); test: Inhibition of JNK2
[35] = Selectivity of cMet over P38
[36] = target: Vascular endothelial growth factor receptor 2 (Homo sapiens, UniProt P35968); test: Inhibition of phosphorylated KDR by HTRF assay
Method in brief: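 HTRF assay against KDR kinase with 10-point serial dilution. ATP at two-thirds of the experimentally determined Km (Eadie-Hofstee and Lineweaver-Burke). Ki derived from the IC50.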

[37] = Selectivity of cMet over Flt2
[38] = Selectivity of cMet over JAK2
[39] = target: Serine/threonine-protein kinase pim-2 (Homo sapiens, UniProt Q9P1W9); test: Inhibition of PIM2 kinase
[40] = Selectivity of cMet over P70S6
[41] = target: cAMP-dependent protein kinase catalytic subunit alpha (Homo sapiens, UniProt P17612); test: Inhibition of PKAalpha
[42] = Selectivity of cMet over BTK
[43] = Selectivity of cMet over PKAalpha
[44] = Volume of distribution in iv dosed rat; type: ADME, organism-based; settings: in vivo
[45] = Selectivity of cMet over LCK
[46] = Inhibition of P38 kinase
[47] = target: Tyrosine-protein kinase ZAP-70 (Homo sapiens, UniProt P43403); test: Inhibition of ZAP70
[48] = target: Vascular endothelial growth factor receptor 1 (Homo sapiens, UniProt P17948); test: Inhibition of Flt1 kinase
[49] = target: Fibroblast growth factor receptor 2 (Homo sapiens, UniProt P21802); test: Inhibition of FGFRK2
[50] = target: Tyrosine-protein kinase JAK2 (Homo sapiens, UniProt O60674); test: Inhibition of JAK2
[51] = target: Vascular endothelial growth factor receptor 3 (Homo sapiens, UniProt P35916); test: Inhibition of Flt4 kinase
[52] = Selectivity of cMet over KDR
[53] = Selectivity of cMet over RON

Ki [1]: 38 nM
SMILES: COc1cc2nccc(Oc3ccc(-c4cnc(Nc5cccc(F)c5)n(C)c4=O)cc3F)c2cc1OC

Selectivity ratio [2]: > 100 | IC50 [3]: 65 µM | clearance [4]: 9.33 mL/min/kg | Ki [5]: 1.3 nM | IC50 [6]: > 25 µM | Selectivity ratio [7]: > 100 | Selectivity ratio [8]: > 100 | IC50 [9]: 52 µM | Selectivity ratio [10]: > 100 | Selectivity ratio [11]: > 100 | Selectivity ratio [12]: > 100 | bioavailability [13]: 48% | IC50 (Angiopoietin-1 receptor): 221 nM | IC50 [14]: 1300 nM | IC50 [15]: 33 nM | Selectivity ratio [16]: > 100 | Selectivity ratio [17]: > 100 | half-life [18]: 144 min | Selectivity ratio [19]: > 100 | IC50 [20]: > 100 µM | IC50 [21]: 7.8 µM | IC50 [22]: 126 nM | Selectivity ratio [23]: < 10 | IC50 [24]: > 100 µM | Selectivity ratio [25]: > 100 | Selectivity ratio [26]: > 100 | IC50 [27]: > 100 µM | Selectivity ratio [28]: > 100 | Selectivity ratio [29]: > 100 | Selectivity ratio [30]: > 100 | Selectivity ratio [31]: > 100 | IC50 [32]: 59 nM | Ki [1]: 3.4 nM | IC50 (Aurora kinase A): 426 nM | Ki [33]: 51 nM | IC50 [34]: 4.7 µM | Selectivity ratio [35]: > 100 | Ki [36]: 83 nM | Selectivity ratio [37]: > 100 | Selectivity ratio [38]: > 100 | IC50 [39]: > 25 µM | Selectivity ratio [40]: > 100 | IC50 [41]: > 25 µM | Selectivity ratio [42]: < 10 | Selectivity ratio [43]: > 100 | Vd [44]: 3.4 L/kg | Selectivity ratio [45]: < 10 | IC50 [46]: > 100 µM
SMILES: COc1cc2c(Oc3ccc(-c4cnc(Nc5ccc(F)cc5)n(C)c4=O)nc3)ccnc2cc1OCCCN1CCOCC1
ED90 (Mus musculus): 30 mg/kg

IC50 [3]: 5.7 µM | clearance [4]: 9.33 mL/min/kg | Ki [5]: 28 nM | IC50 [6]: > 1 µM | IC50 [47]: > 8.3 µM | IC50 [9]: > 100 µM | bioavailability [13]: 34% | IC50 (Angiopoietin-1 receptor): 26 nM | IC50 [14]: > 25000 nM | IC50 [15]: < 4 nM | half-life [18]: 144 min | IC50 [48]: 45 nM | IC50 [22]: 27 nM | IC50 [24]: > 100 µM | IC50 [27]: > 100 µM | IC50 [49]: 140 nM | IC50 [50]: 3.4 µM | IC50 [32]: 82 nM | Ki [1]: 4.9 nM | IC50 (Aurora kinase A): > 200 nM | Ki [33]: 22 nM | IC50 [34]: > 100 µM | Ki [36]: 139 nM | IC50 [41]: > 100 µM | Vd [44]: 3.4 L/kg | IC50 [51]: 5 nM | IC50 [46]: 3.6 µM
SMILES: COc1cc2c(Oc3ccc(-c4cnc(Nc5ccc(F)cc5)n(C)c4=O)cc3F)ccnc2cc1OCCCN1CCOCC1
ED90 (Mus musculus): 30 mg/kg

The remaining lines, values behind:

SMILES: COc1cc2nccc(Oc3ccc(-c4cnc(Cc5ccccc5)n(C)c4=O)cc3F)c2cc1OC
Ki [33]: 1030 nM | Ki [36]: > 1300 nM

SMILES: COc1cc2nccc(Oc3ccc(-c4cnc(C(N)c5ccccc5)n(C)c4=O)cc3F)c2cc1OC (stereo not given)
Ki [1]: 72 nM

SMILES: CCN1CCN(CCCOc2cc3nccc(Oc4ccc(-c5cnc(Cc6ccccc6)n(C)c5=O)cc4F)c3cc2OC)CC1
Ki [1]: 21 nM

SMILES: COc1cc2nccc(Oc3ccc4cc(NC(=O)Cc5ccccc5)ccc4c3)c2cc1OC
Selectivity ratio [52]: 9 | Selectivity ratio [53]: 3 | Ki [1]: 89 nM

Reference: ChEMBL document CHEMBL1140082, “Design, synthesis, and biological evaluation of potent c-Met inhibitors” (J Med Chem, 2008)
